This is a sample that favours compounds with a hit; in the whole collection about 2.6% have one here.
Rad51 HR inh – human RAD51 strand exchange inhibitors, primary screen, biochemical, fluorescence; DNA repair protein RAD51 homolog 1 (Homo sapiens), Q06609; inhibition, % at 10 µM; AID 1385, 2008; actives 0.085% (n = 200,000); hRad51 DNA strand exchange, fluorescence dequenching;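 active = inhibition above 40% at the single screening dose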;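 also: 0% = DMSO control wells and 100% = blanks with heterologous ssDNA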
Target sequence (Q06609 whole entry, looked up): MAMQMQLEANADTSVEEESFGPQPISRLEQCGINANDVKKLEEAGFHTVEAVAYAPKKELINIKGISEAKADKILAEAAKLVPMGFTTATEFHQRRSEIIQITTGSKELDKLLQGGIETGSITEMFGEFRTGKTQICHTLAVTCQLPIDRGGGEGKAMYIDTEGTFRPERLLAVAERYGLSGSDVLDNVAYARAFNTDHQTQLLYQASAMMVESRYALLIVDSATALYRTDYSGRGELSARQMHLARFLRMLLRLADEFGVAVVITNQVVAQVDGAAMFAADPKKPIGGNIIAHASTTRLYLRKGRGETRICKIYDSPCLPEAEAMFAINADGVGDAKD
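Assay system: Human Rad51 nucleoprotein filaments preassembled on unlabelled ssDNA | Reagent: Donor/quencher-labelled 47-bp dsDNA substrate | Doses: One concentration, 10 µM final | Times: 37 °C 15-min filament assembly, 30-min compound preincubation, 15-min exchange | Technique: Fluorescein emission 520 nm, excitation 485 nm | Benchmarks: Plate control and blank wells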
MDM2 E3 inh – MDM2-luciferase reporter signal enhancers, primary screen, MDM2 E3 ligase inhibitor project, cell-based, luminescence, 1536-well; E3 ubiquitin-protein ligase Mdm2 (Homo sapiens), Q00987; cell-based MDM2 ubiquitination luciferase reporter, 2 h; 0 = plate control, 100 = twice control, blank-subtracted; signal enhancement, % at 5 µM; actives 0.11% (n = 210,000); AID 1230, 2008;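 active = signal enhancement of 30% or more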;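 also: luminescence tracks abundance of the self-degrading MDM2-luciferase fusion protein; higher signal means inhibition of MDM2 E3 ligase activity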
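test system = mammalian cells stably expressing self-ubiquitinating, self-degrading MDM2 E3–luciferase fusion | quantity = 2000 cells/well | incubation = cell settling 4 h, compound treatment 2 h, both 37 °C | signal = luminescence with SteadyLite reagent, 15 min at room temperature | evaluation = % enhancement relative to plate controls after blank subtraction | benchmarks = plate controls and plate blanks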
HSF1 inh – HSF1 inhibitors in luciferase reporter cells, primary screen, cell-based, NIH3T3, luminescence. activity change, negative = inhibition, % at 7.5 µM (by protocol). actives 0.77% (n = 300,000). AID 2098, 2009. NIH3T3-HGL HSE-luciferase, MG132-induced, luminescence 8 h; active compounds read low;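 active = more than half of replicate wells show activity change below -50%, luminescence cut by over half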;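 also: luciferase reports HSF-1 transcriptional activity via heat shock element; 0% = median of DMSO wells and -100% = zero luminescence signal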
HSV replic up – enhancers of HSV replication in host cells, fold increase, host cell viability; maximum fold increase; actives 0.005% (n = 220,000); HSV replication augmentation in cells; in the data active = maximum fold increase above about 1.5; tested in PC3 cells
HSF-1 act – HSF-1 activators, primary screen, NIH3T3-HGL cells, MG132 stress, luminescence, single point | AID 504408, 2011 | activation, % at 9 µM | NIH3T3-HGL HSF-1 luciferase reporter, 8 h; 100% = twice DMSO control signal | actives 1.7% (n = 300,000);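 active = mean replicate activation of at least 50% with a set share of replicates each reaching 50%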;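 also: 0% = median of the neutral control wells and 100% = twice that signal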
Hsp70 act – Hsp70 transcriptional activators, primary screen, cell-based, HeLa, Hsp70 promoter luciferase, luminescence, 10 µM; actives 0.04% (n = 200,000); HeLa Hsp70 promoter luciferase reporter; scaled: vehicle 0, proteasome-inhibitor control 100%; activation, % at 10 µM; AID 1203, 2008;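 active = activation above the mean across all tested compounds plus 3 SD, cutoff set per campaign, cut at about 5.5% in these data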;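 also: 100% = MG132 at 30 µM as the positive control and 0% = DMSO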
The depositor's hits bear a star; i = inactive; ? = inconclusive; . = no result shown.

SMILES | Rad51 HR inh | MDM2 E3 inh | HSF1 inh | HSV replic up | HSF-1 act | Hsp70 act
Cc1cccc(OCc2nnc(SCC(=O)NC3CCCC3)n2C)c1 | . | . | -8.8 | . | -17.4 | .
Cn1c(/C=C/c2ccc([N+](=O)[O-])o2)nc2ccccc2c1=O | -1.7 | -5.8 | 44.0 | i | 62.1* | -0.2
CCC1=[N+](CC(=O)c2ccc(C)cc2)CCn2c(C)ccc21 | 0.8 | -14.8 | 4.9 | i | 26.9 | -0.4
CCCCCc1ccc(-c2ccc(=O)[nH]n2)cc1 | . | -20.9 | 10.3 | . | 3.1 | 0.6
Cc1cc(C)n2nc(-c3ccc(Cl)cc3)cc2n1 | . | . | 25.0 | . | 37.2 | .
Nc1ncnc2c(C3OC(CO)C(O)C3O)c[nH]c12 (configuration not stated) | . | . | 90.8* | . | 90.8* | .
CCOC(=O)CSc1cc(-c2ccccc2)nc2ncnn12 | -31.4 | -0.8 | 46.8 | i | 75.4* | .
CC(OC(=O)/C=C/c1ccc2ccccc2n1)C(=O)NCc1ccccc1 (configuration not stated) | . | . | 79.8 | . | 121.7* | .
Cc1ccc(OCc2cc(C(=O)N3CCN(C)C[C@@H]3c3ccccc3)no2)cc1C | . | . | 27.4 | . | 55.9* | .
Cc1cc(C(=O)CSc2nnc(Nc3ccccc3)s2)c(C)n1CC1CCCO1 (configuration not stated) | 9.0 | 30.8* | 8.0 | i | 15.8 | 0.0
O=C1CCN(Cc2ccccc2)S(=O)(=O)c2ccccc21 | -1.5 | 39.9* | -7.0 | i | -8.7 | .
O=C(Nc1ccc(S(=O)(=O)N2CCOCC2)cc1)c1ccc(Br)o1 | -1.6 | 12.7 | 11.6 | i | 59.0* | -0.3
CSc1ccc(-c2nc(CSCC(=O)NC3CC3)c(C)o2)cc1 | . | . | -21.1 | . | -38.8 | .
COCCCC1CCN(C(=O)c2cc(COc3ccc(C)nc3)on2)CC1 | . | . | -2.9 | . | 1.3 | .
COCC(C)n1c(C)cc(C(=O)COC(=O)c2n[nH]c3ccccc23)c1C (configuration not stated) | 8.1 | -45.7 | -53.2* | i | -59.1 | 0.0
CN(C)CC(CCCCC(CN(C)C)C(=O)c1ccccc1)C(=O)c1ccccc1 (configuration not stated) | 19.1 | -17.7 | -7.3 | i | 0.7 | .
O=C(NCCc1ccc(O)c(O)c1)C1COc2ccccc2O1 (configuration not stated) | . | . | 70.9 | . | 120.8* | .
COCCN(C(=O)COC(=O)CCOc1ccccc1C)c1c(N)n(Cc2ccccc2)c(=O)[nH]c1=O | . | . | 9.5 | . | -3.1 | .
COc1ccc(N2CCN(c3ccc(NC(=O)NN)cc3)CC2)cc1 | . | . | -66.9* | . | -74.3 | .
C/C(N)=C(/C#N)C(=O)CSc1nnc(Nc2ccccc2)s1 | 1.4 | 10.5 | 29.7 | i | 55.3* | 0.2
O=C1c2cccc3cc([N+](=O)[O-])cc(c23)C(=O)N1CCN1CCCC1 | 12.9 | -30.0 | 31.8 | i | 61.2* | .
O=C(O)C1Cc2[nH]cnc2C(c2ccccc2O)N1 (configuration not stated) | 1.9 | -4.8 | -2.4 | i | 0.3 | -0.4
Fc1cccc(/C=N/NC(=S)Nc2ccccc2Cl)c1 | 3.1 | -4.0 | 52.2 | i | 87.2* | -0.1
CCN(CCNC(=O)CS(=O)(=O)Cc1nc(-c2cccc(OC)c2)oc1C)c1ccccc1 | -2.0 | -1.5 | 53.7 | i | 78.4* | -0.2
COc1ccc(C2=NCCn3c2c2ccc(C(F)(F)F)cc2[n+]3[O-])cc1 | . | . | 0.9 | . | -12.7 | .
SMILES | Rad51 HR inh | MDM2 E3 inh | HSF1 inh | HSV replic up | HSF-1 act | Hsp70 act
COC(=O)Nc1sccc1C(=O)Nc1sccc1C(=O)OC | -9.3 | -0.1 | -65.2* | i | -65.8 | -0.2
Cc1nc(NC(=O)CSc2nnc(C3CC3)n2C)sc1C(=O)N(C)C | . | . | -7.9 | . | -14.5 | .
COc1ccc(N2CCN(CCNC(=O)Nc3ccc(C)cc3Cl)CC2)cc1 | . | . | -10.9 | . | -4.1 | .
CC(NC(=O)Cn1ncc(Cl)c(Cl)c1=O)C12CC3CC(CC(C3)C1)C2 (configuration not stated) | 11.4 | 99.1* | -35.1 | i | -24.4 | 0.6
CN(CCC#N)C(=O)COC(=O)c1ccccc1C(=O)c1ccc(Cl)c([N+](=O)[O-])c1 | 32.1 | -14.1 | 13.8 | i | 15.9 | -0.1
O=C(CN1C(=O)NC2(CCCC2)C1=O)NCCN1C(=O)S/C(=C\c2ccccc2F)C1=O | . | . | 14.1 | . | 55.2* | .
Cc1ccc(/C(N)=N/OC(=O)c2ccc(F)cc2)cc1 | 4.1 | -31.4 | 23.4 | i | ? | 0.2
CCn1c(SCC(=O)N2CCOCC2)nc2sc3c(c2c1=O)CCCC3 | -12.2 | -10.0 | 3.9 | i | -16.1 | -0.1
NC(=S)N/N=C/c1coc2ccc(F)cc2c1=O | -8.3 | -13.0 | -8.7 | i | -2.6 | .
COc1cccc(Nc2nc(N)c([N+](=O)[O-])c(NCc3ccccc3)n2)c1 | 0.8 | -4.8 | 31.6 | i | 70.4* | .
Cc1cccc(C)c1OCCOC(=O)c1n[nH]c2ccccc12 | -4.0 | -12.2 | 7.7 | . | 14.1 | 0.0
C[C@@H](NC(=O)C(=O)c1c[nH]c2ccccc12)c1ccccc1 | 8.4 | . | -5.5 | i | 7.5 | .
Cc1cc(Cl)ccc1OCCCC(=O)N1CCOCC1 | 7.2 | -11.9 | -64.9* | i | -73.6 | 0.6
COc1ccc(CN(CC(=O)NCC2CCCO2)C(=O)CCC(=O)Nc2nccs2)cc1 (configuration not stated) | . | . | 1.4 | . | 22.9 | .
COCCNCC(=O)N1CCCCCC1 | 1.8 | -10.8 | -6.3 | i | 4.7 | -0.2
O=S(=O)(c1ccc2c(c1)C(=NO)c1cc(S(=O)(=O)N3CCCCC3)ccc1-2)N1CCCCC1 | -1.0 | 1.0 | -94.3* | i | -94.1 | 0.3
COc1ccc(C(=O)COC(=O)CCN2C(=O)C3C4CC(C(Br)C4Br)C3C2=O)cc1 (configuration not stated) | -6.5 | -30.8 | -62.5* | i | -71.1 | -0.3
Cn1c(NC(=O)/C=C/c2ccc(Cl)c(Cl)c2)cc(=O)n(C)c1=O | 0.1 | -3.7 | 44.3 | i | 55.5* | -0.2
O=C(CSc1nnc(-c2ccc(F)cc2)c2ccccc12)Nc1ccccc1 | 8.3 | -3.5 | 54.0 | i | 82.7* | -0.3
Cc1sc2nc(C(C)C)nc(SCC(=O)N3CCOCC3)c2c1C | . | . | -4.9 | . | -3.6 | .
O=C1/C(=N\S(=O)(=O)c2cccs2)C([n+]2ccc(CCCc3ccccc3)cc2)=C([O-])c2ccccc21 | 19.8 | 1.6 | 18.0 | i | 48.8 | .
CCN(CC)S(=O)(=O)c1ccc2c(c1)c(=O)c(C(=O)NCc1ccco1)cn2C | 10.9 | -6.6 | -90.4* | i | -92.6 | -0.4
COc1cccc(CNC(=O)Cn2c(=O)c3cccn3c3ccccc32)c1 | . | . | -86.0* | . | -88.7 | .
